From ChEMBL document CHEMBL4689842, “EUbOPEN Chemogenomics Library wave 1” (2021)
Where “and” joins values, the source holds several entries; their conditions need not be identical. Equal values may be shown once.

Test system: U2OS
Test: Multiplex assay against U2OS
Assay type: toxicity, cell-based
Settings: human
Outline: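 With compound added, live cells were imaged on a CQ1 microscope at 37°C and 5% CO2; staining with Hoechst33342, BioTracker Green Microtubule Cytoskeleton Dye, MitoTracker Red and Annexin V Alexa Fluor 680 had been done at seeding. The CellPathfinder machine-learning gating scheme split cells into Hoechst high-intensity objects or normal cells, normal cells into healthy, pyknosed or fragmented nuclei, and pyknosed cells into mitotic or apoptotic. The tubulin, mitochondrial-mass and membrane-permeability phenotypes are per cents of healthy-nucleus cells.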

[1] = 12 h, 1 µM, compound concentration 1 uM, replicate 1
[2] = 12 h, 1 µM, compound concentration 1 uM, replicate 2
[3] = 12 h, 10 µM, compound concentration 10 uM, replicate 1
[4] = 12 h, 10 µM, compound concentration 10 uM, replicate 2
[5] = 24 h, 1 µM, compound concentration 1 uM, replicate 1
[6] = 24 h, 1 µM, compound concentration 1 uM, replicate 2
[7] = 24 h, 10 µM, compound concentration 10 uM, replicate 1
[8] = 24 h, 10 µM, compound concentration 10 uM, replicate 2
[9] = 48 h, 10 µM, compound concentration 10 uM, replicate 1
[10] = 48 h, 10 µM, compound concentration 10 uM, replicate 2

Structure (SMILES): CC(C)Oc1ccc(C(=O)N[C@H](CNC(=O)CN(C)C)Cc2ccc(-c3cn4cccc([C@H](C)O)c4n3)cc2)cc1Cl [GSK-923295A]
- Population Apoptotic (%) [1]: 27%
- Population Fragmented Nuclei (%) [1]: 9%
- Population Healthy Nuclei (%) [1]: 75%
- Population Hoechst High Intensity Objects (%) [1]: 1%
- Population Membrane Permeable-Phenotype (%) [1]: 33%
- Population Mitochondria Different-Phenotype (%) [1]: 23%
- Population Mitotic Cells (%) [1]: 72%
- Population Normal (%) [1]: 98%
- Population Pyknosed Nuclei (%) [1]: 15%
- Population Tubulin-Different-Phenotype (%) [1]: 14%
- Total Cell Count [1]: 253
- Population Apoptotic (%) [2]: 21%
- Population Fragmented Nuclei (%) [2]: 11%
- Population Healthy Nuclei (%) [2]: 66%
- Population Hoechst High Intensity Objects (%) [2]: 11%
- Population Membrane Permeable-Phenotype (%) [2]: 29%
- Population Mitotic Cells (%) [2]: 78%
- Population Normal (%) [2]: 88%
- Population Pyknosed Nuclei (%) [2]: 22%
- Population Tubulin-Different-Phenotype (%) [2]: 19%
- Total Cell Count [2]: 153
- Population Apoptotic (%) [3]: 48% and 53%
- Population Fragmented Nuclei (%) [3]: 9% and 14%
- Population Healthy Nuclei (%) [3]: 75% and 62%
- Population Hoechst High Intensity Objects (%) [3]: 3% and 11%
- Population Membrane Permeable-Phenotype (%) [3]: 31% and 19%
- Population Mitochondria Different-Phenotype (%) [3]: 37% and 93%
- Population Mitotic Cells (%) [3]: 51% and 46%
- Population Normal (%) [3]: 96% and 88%
- Population Pyknosed Nuclei (%) [3]: 15% and 23%
- Population Tubulin-Different-Phenotype (%) [3]: 98% and 97%
- Total Cell Count [3]: 146 and 119
- Population Apoptotic (%) [4]: 30% and 33%
- Population Fragmented Nuclei (%) [4]: 32%
- Population Healthy Nuclei (%) [4]: 73% and 51%
- Population Hoechst High Intensity Objects (%) [4]: 2%
- Population Membrane Permeable-Phenotype (%) [4]: 30% and 56%
- Population Mitochondria Different-Phenotype (%) [4]: 89% and 67%
- Population Mitotic Cells (%) [4]: 69% and 66%
- Population Normal (%) [4]: 97%
- Population Pyknosed Nuclei (%) [4]: 17% and 16%
- Population Tubulin-Different-Phenotype (%) [4]: 100%
- Total Cell Count [4]: 76 and 116
- Population Apoptotic (%) [5]: 24%
- Population Fragmented Nuclei (%) [5]: 18%
- Population Healthy Nuclei (%) [5]: 61%
- Population Hoechst High Intensity Objects (%) [5]: 2%
- Population Membrane Permeable-Phenotype (%) [5]: 28%
- Population Mitochondria Different-Phenotype (%) [5]: 19%
- Population Mitotic Cells (%) [5]: 75%
- Population Normal (%) [5]: 97%
- Population Pyknosed Nuclei (%) [5]: 19%
- Population Tubulin-Different-Phenotype (%) [5]: 13%
- Total Cell Count [5]: 249
- Population Apoptotic (%) [6]: 29%
- Population Fragmented Nuclei (%) [6]: 13%
- Population Healthy Nuclei (%) [6]: 72%
- Population Hoechst High Intensity Objects (%) [6]: 10%
- Population Membrane Permeable-Phenotype (%) [6]: 19%
- Population Mitochondria Different-Phenotype (%) [6]: 22%
- Population Mitotic Cells (%) [6]: 70%
- Population Normal (%) [6]: 89%
- Population Pyknosed Nuclei (%) [6]: 14%
- Population Tubulin-Different-Phenotype (%) [6]: 15%
- Total Cell Count [6]: 136
- Population Apoptotic (%) [7]: 78% and 72%
- Population Fragmented Nuclei (%) [7]: 12% and 17%
- Population Healthy Nuclei (%) [7]: 56% and 61%
- Population Hoechst High Intensity Objects (%) [7]: 4% and 9%
- Population Membrane Permeable-Phenotype (%) [7]: 45% and 40%
- Population Mitochondria Different-Phenotype (%) [7]: 66% and 88%
- Population Mitotic Cells (%) [7]: 21% and 27%
- Population Normal (%) [7]: 95% and 90%
- Population Pyknosed Nuclei (%) [7]: 31% and 20%
- Population Tubulin-Different-Phenotype (%) [7]: 97%
- Total Cell Count [7]: 171 and 128
- Population Apoptotic (%) [8]: 60% and 35%
- Population Fragmented Nuclei (%) [8]: 33% and 11%
- Population Healthy Nuclei (%) [8]: 33% and 64%
- Population Hoechst High Intensity Objects (%) [8]: 6% and 2%
- Population Membrane Permeable-Phenotype (%) [8]: 64% and 53%
- Population Mitochondria Different-Phenotype (%) [8]: 75% and 96%
- Population Mitotic Cells (%) [8]: 39% and 65%
- Population Normal (%) [8]: 93% and 97%
- Population Pyknosed Nuclei (%) [8]: 33% and 24%
- Population Tubulin-Different-Phenotype (%) [8]: 100%
- Total Cell Count [8]: 133 and 72
- Population Apoptotic (%) [9]: 66%
- Population Fragmented Nuclei (%) [9]: 18%
- Population Healthy Nuclei (%) [9]: 41%
- Population Hoechst High Intensity Objects (%) [9]: 10%
- Population Membrane Permeable-Phenotype (%) [9]: 49%
- Population Mitochondria Different-Phenotype (%) [9]: 85%
- Population Mitotic Cells (%) [9]: 33%
- Population Normal (%) [9]: 89%
- Population Pyknosed Nuclei (%) [9]: 40%
- Population Tubulin-Different-Phenotype (%) [9]: 97%
- Total Cell Count [9]: 133
- Population Apoptotic (%) [10]: 73%
- Population Fragmented Nuclei (%) [10]: 9%
- Population Healthy Nuclei (%) [10]: 43%
- Population Hoechst High Intensity Objects (%) [10]: 7%
- Population Membrane Permeable-Phenotype (%) [10]: 81%
- Population Mitochondria Different-Phenotype (%) [10]: 96%
- Population Mitotic Cells (%) [10]: 26%
- Population Normal (%) [10]: 92%
- Population Pyknosed Nuclei (%) [10]: 46%
- Population Tubulin-Different-Phenotype (%) [10]: 100%
- Total Cell Count [10]: 86
